Compound activity as filed in PubChem.
TAAR1 ag: human TAAR1 agonism | 0.99% of 360,000 active | AID 624467 | activation, % at 3 µM | CHO RD-HGA16 TAAR1, Fluo-8 calcium fluorescence; vehicle wells 0%, saturating PEA agonist 100% | Q96RJ0;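 active = activation above the mean activation of all test compounds in the run plus 3 SD, cut at about 38% in these data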
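Test system: RD-HGA16 (CHO) cells co-expressing Gα16 and hTAAR1 | Doses: Single dose, 3 µM | Schedule: 17-24 h seeding, 75 min 37 °C dye, 30 min RT | Evaluation: % activation from peak over basal fluorescence ratio, DMSO-to-PEA scaled | Technique: Kinetic Fluo-8 calcium fluorescence | Benchmarks: Low control DMSO, high control PEA (EC100)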
TAAR1 antag: antagonists of human TAAR1; CHO RD-HGA16 TAAR1, Fluo-8 calcium fluorescence, antagonist; inhibition, % at 3 µM; 1.5% of 360,000 active;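 active = inhibition above a per-plate cutoff, the mean inhibition of test compounds on that plate plus 3 SD, cut at about 49% in these data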;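 note: 0% = DMSO plus EC80 beta-PEA response and 100% = DMSO alone without agonist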
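Material: CHO RD-HGA16 cells bearing hTAAR1; compound dosing: one-point dosing, 3 µM nominal final; schedule: dye loading 75 min at 37 °C, then 30 min room temperature; measured by: calcium fluorescence with Fluo-8; control set: vehicle and agonist controls; replication: n of 1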
OX1R antag-1: antagonists of human orexin 1 receptor; inhibition, % at 5 µM; O43613; CHO/OX1R cells, Fluo-8 calcium fluorescence, orexin A; AID 434989; 0.43% of 330,000 active;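 active = inhibition above its plate's threshold, mean inhibition of all tested compounds on the plate plus 3 SD, cut at about 37% in these data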;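 note: 0% = orexin A challenge wells and 100% = SB-334867-A antagonist wells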
Target sequence (O43613 whole entry, looked up): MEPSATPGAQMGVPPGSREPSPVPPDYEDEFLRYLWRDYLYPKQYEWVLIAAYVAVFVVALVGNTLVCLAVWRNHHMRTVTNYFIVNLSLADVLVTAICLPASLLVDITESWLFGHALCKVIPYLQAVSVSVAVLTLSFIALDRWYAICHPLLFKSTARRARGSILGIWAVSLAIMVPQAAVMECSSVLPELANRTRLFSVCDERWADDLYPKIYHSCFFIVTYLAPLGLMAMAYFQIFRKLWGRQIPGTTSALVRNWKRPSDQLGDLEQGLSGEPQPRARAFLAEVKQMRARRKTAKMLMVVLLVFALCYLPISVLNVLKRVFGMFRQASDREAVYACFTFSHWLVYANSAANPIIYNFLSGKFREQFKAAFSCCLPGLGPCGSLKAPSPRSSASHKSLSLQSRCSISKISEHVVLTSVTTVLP
NTR1 ag: activates human neurotensin receptor 1. P30989. NTR1-U2OS beta-arrestin-GFP spot imaging, agonist mode. activation, % at 20 µM. 0.17% of 330,000 active;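 active = activation at or above 40% of the spot to cytoplasm intensity ratio, with at least 20 cells analyzed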;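 note: 0% = DMSO without peptide and 100% = 100 nM NTR1 peptide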
CHO parental Ca: counter-screen: ATP calcium response change in parental CHO cells; 0.63% of 330,000 active; inhibition, % at 5.6 µM; parental CHO-K1, ATP-induced calcium, Fluo-8 fluorescence; AID 463079;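 active = inhibition above that plate's mean sample inhibition plus 3 SD, cut at about 26% in these data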;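 note: 0% = ATP-challenged DMSO wells and 100% = DMSO wells without ATP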
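Material: Parental CHO cells | Reagent: ATP | Compound dosing: Single nominal dose of 5.6 µM per compound | Detection: Intracellular calcium via Fluo-8 no-wash fluorescent dye | Read-out: % inhibition of ATP-induced calcium mobilization | Benchmarks: Low control ATP plus DMSO, high control DMSO only | Replicates: Singlicate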
OX1R antag-2: antagonists of human orexin 1 receptor (OX1R). O43613. OX1R-expressing cells, FRET antagonist read-out. inhibition, % at 6.6 µM. 1.8% of 330,000 active. AID 485270; in the data active = inhibition mostly above about 38%, no sharp cut-off; inactive = mostly below about 40%;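 note: 0% = agonist challenge alone and 100% = reference antagonist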
The depositor's hits bear a star; / = no result shown. An excerpt weighted towards active compounds, which were near 4% of everything screened.

SMILES	TAAR1 ag	TAAR1 antag	OX1R antag-1	NTR1 ag	CHO parental Ca	OX1R antag-2
C=CCn1c(-c2cccs2)nc2nc3ccccc3nc21	11.3	14.9	-13.2	0.0	-20.5	72.4*
CCN(CCNC(=O)CN(C)S(=O)(=O)c1cccc2nsnc12)c1ccccc1	14.6	23.9	-15.9	3.0	-26.5	16.4
N#Cc1cnn2c(C(F)(F)F)cc(-c3ccccc3)nc12	-0.3	0.4	-15.2	1.4	54.3*	16.0
O=c1[nH]c(-[n+]2ccccc2)c(/C=N/N=C(\[O-])c2ccccc2)s1	4.4	-49.5	-9.7	1.7	-6.2	41.4*
COc1ccc2cc(CN(Cc3ccco3)Cc3nnnn3C3CCCCC3)c(=O)[nH]c2c1	6.8	15.2	1.6	2.9	-26.8	18.7
Cc1cccc(C(=O)NCCC(=O)NCc2ccccc2Cl)c1	-1.3	3.4	-3.8	-1.6	-24.2	6.4
COc1ccc(N(CC(=O)NCCC2=CCCCC2)S(=O)(=O)c2ccccc2)c(OC)c1	-1.8	6.4	-31.0	3.3	-36.9	61.9*
OC(c1ccccc1)(c1ccccc1)C1CCN(CCCOc2cccnc2)CC1	-0.5	-8.3	/	/	/	/
CS(=O)(=O)c1ccc(S(=O)(=O)NCC2CCN(C(=O)C(=O)c3cc4ccccc4o3)CC2)cc1	2.1	-8.7	/	/	/	/
COc1ccc2cc(-c3cc(C(=O)OCC(=O)Nc4c(C)n(C)n(-c5ccccc5)c4=O)c4ccccc4n3)ccc2c1	13.4	66.2*	/	/	/	/
Cc1ccccc1Cn1nc(C)c(NC(=O)C2c3ccccc3Oc3ccccc32)c1C	39.5*	6.1	-1.6	3.9	-6.4	23.8
O=C(NNC(=S)NC(=O)c1ccccc1[N+](=O)[O-])c1ccccc1O	5.2	-11.4	-15.8	0.2	-18.6	25.3
CC(=O)Nc1ccc(NC(=O)c2cccc3c2-c2ccccc2C3=O)cc1	4.4	18.4	-18.1	-0.2	-1.5	21.1
FC(F)(F)c1cccc(NC(=S)N2CCN(c3cccc(C(F)(F)F)c3)CC2)c1	4.9	32.0	-5.8	13.3	69.5*	16.4
O=C(/C=C/c1ccco1)Nc1ccc2nn(-c3ccccc3)nc2c1	0.0	-2.0	17.9	/	5.7	76.8*
CCCNC(=O)C1(C)CCCN(C(=O)c2cc(C)n(C(C)(C)C)n2)C1 (stereo not drawn)	1.1	-10.6	/	/	/	/
CCOC(=O)N1CCN(C(=O)C[C@H]2C[C@@]3(C(=O)OC)C(=C[C@H](C(C)C)O[C@@H]3C3CC3)N(Cc3ccccc3)C2=O)CC1	-0.1	3.3	/	/	/	/
CN(C)c1ccc(NC(=O)/C=C/c2c(Cl)cccc2Cl)cc1	2.4	-17.4	8.6	15.5	-3.6	71.7*
CCCCNCCCOc1cccc(Cl)c1Cl	37.9*	-13.5	-12.7	1.4	-9.2	15.6
O=C(Nc1ccncc1)c1ccc2c(c1)C(=O)N(CC1CCCO1)C2=O (stereo not drawn)	36.5	35.2	-13.9	-0.5	-15.8	53.5*
CCOC(=O)C1CCN(C(=O)COC(=O)CSc2ccc(C(N)=O)cc2[N+](=O)[O-])CC1	-0.2	-1.4	-10.9	-0.1	-4.8	55.1*
Cc1cc(Cl)ccc1NC(=O)CN1CCC(C(O)(c2ccccc2)c2ccccc2)CC1	55.7*	15.3	-20.5	7.1	-21.5	0.7
CCOC(=O)c1sc(NC(=O)Nc2ccc(Cl)cc2)nc1C	26.4	27.8	42.6	8.6	42.9*	67.4
CC(=O)c1c(C)n([O-])c2ccc(C)cc2[n+]1=O	2.2	-19.1	2.1	-0.7	-4.0	40.9*
CSc1nc(N)nc(SCC(=O)OC(C)C)c1C#N	7.0	-6.3	-12.5	-0.7	-8.2	20.0
CC(NC(=O)COC(=O)c1c[nH]c2ccccc12)c1ccccc1 (stereo not drawn)	4.1	7.0	32.3	-0.3	-9.0	43.2*
CSc1nccc(N/N=C/c2ccccc2)n1	34.2	30.9	-39.3	-1.3	-16.4	9.9
CC(C)N(Cc1nc(-c2ccccc2)no1)C(=O)c1ccc2c(c1)OCO2	/	/	2.1	-0.4	-12.1	49.7*
Cc1ccc(C(CC(=O)N2CCCCC2)c2ccccc2)c(O)c1C (stereo not drawn)	0.3	-2.2	-1.9	0.5	-11.1	-12.4
O=C(O)c1ccc(C(=O)c2ccc3c(c2)C(=O)N(Cc2ccco2)C3=O)cc1	-1.4	6.7	-14.2	30.6	4.3	50.0*
